# Screening data as filed in PubChem.
# CSN deneddyl inh – inhibitors of CSN-mediated cullin deneddylation, primary screen, biochemical, fluorescence polarization, uHTS; Purified CSN, SCF-Nedd8-OG deneddylation; inhibition, % at 12.5 µM; actives 0.38% (n = 360,000); AID 651999, 2013;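 active = pattern-corrected inhibition above about 35%, with an unprinted fluorescence ratio check between 0.5 and 1.5, limit read from the data, passing the limit was not always enough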;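 note: 0% = enzyme with substrate and 100% = substrate without enzyme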
#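 test system = HEK293T-derived human Csn5 enzyme | amount = 0.24 nM Csn5 enzyme, final concentration | medium = Tris/NaCl/DTT buffer, pH 7.5 | schedule = 90 min reaction at room temperature | signal = FP | evaluation = inhibition of Csn5 cleavage, % | compound dosing = single dose of 12.5 µM compound with 0.25% DMSO | probe or stimulus = 10 nM SCFSkp2-Nedd8OG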
# Rpn11 block – Rpn11 (PSMD14) deubiquitinase inhibitors, primary screen, biochemical, fluorescence polarization, uHTS; AID 588493, 2011; 26S proteasome non-ATPase regulatory subunit 14 (Homo sapiens), O00487; human 26S proteasome, Ub4-pepOG fluorescence polarization; 20S core pre-blocked with epoxomicin; inhibition, % at 20 µM; actives 0.59% (n = 360,000);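 active = inhibition at 20 µM, scaled to each plate's controls, above about 33%, limit read from the data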
# Myeloid diff 2 – induction of myeloid progenitor differentiation, primary screen, cell-based, flow cytometry, MLPCN library; ER-HoxA9 myeloid progenitors, lysozyme-GFP differentiation; calls only at 10 µM; actives 1% (n = 360,000); AID 624256, 2012;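 active = normalized GFP-positive differentiation at or above the plate's own cutoff, the solvent-only control mean plus 3 SD; inconclusive = no clear call, values can overlap the other calls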;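 note: cells exposed to compound for four days before flow analysis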
# TPT1 inh – Candida albicans TPT1 enzyme inhibitors, primary screen, biochemical, fluorescence polarization; AID 1962, 2009; inhibition, % at 5 µM; recombinant caTPT1, FP RNA substrate dephosphorylation; actives 0.81% (n = 300,000);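 active = inhibition above the mean of all tested compounds plus 3 SD, set per screening campaign, cut at about 24% in these data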;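 note: plate controls were DMSO alone for no effect and ferristatin control at 100 nM for full effect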
# HNF4A DNA FP – change in binding of human HNF4A to DNA, primary screen, biochemical, fluorescence polarization, FITC-DNA; Hepatocyte nuclear factor 4-alpha (Homo sapiens), P41235; 1 h; activity change, % at 10 µM; actives 0.3% (n = 360,000); AID 1224865, 2016; in the data active = activity change above about 30%, passing the limit was not always enough
# Target sequence (P41235 whole entry, looked up): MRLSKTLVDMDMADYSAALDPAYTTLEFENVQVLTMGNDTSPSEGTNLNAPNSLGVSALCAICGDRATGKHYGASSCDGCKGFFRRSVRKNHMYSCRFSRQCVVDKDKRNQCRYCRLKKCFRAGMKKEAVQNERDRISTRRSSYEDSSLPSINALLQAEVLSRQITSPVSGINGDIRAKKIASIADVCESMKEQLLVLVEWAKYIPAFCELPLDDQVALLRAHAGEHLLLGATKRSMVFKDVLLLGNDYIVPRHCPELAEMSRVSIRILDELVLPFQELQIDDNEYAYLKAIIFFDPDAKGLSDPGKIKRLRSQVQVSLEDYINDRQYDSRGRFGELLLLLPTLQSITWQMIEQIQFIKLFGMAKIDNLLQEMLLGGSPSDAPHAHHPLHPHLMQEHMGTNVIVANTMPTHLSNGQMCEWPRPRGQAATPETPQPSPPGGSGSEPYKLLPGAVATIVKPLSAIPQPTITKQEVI
# * hit, by the source's call; i = inactive; ? = inconclusive; . = no result given; + = active, no number. In the library only some 2.3% were active in any assay of this set; here they are far more common.
SMILES,CSN deneddyl inh,Rpn11 block,Myeloid diff 2,TPT1 inh,HNF4A DNA FP
Oc1ccc(-n2cnnn2)cc1,0,2,i,3,0
Cc1[nH]c2ccc(C(=O)N3CCN(c4ccccn4)CC3)cc2c1C,-4,18,i,-2,103*
C=CCNC(=O)CSc1nc2cc(C(=O)OCC)ccc2n1CC,-1,-1,i,-1,-1
O=C(Nc1ccc(N2CCCC2)cc1)c1ccc(Br)o1,5,5,+,8,8
O=C1CCCCC1Sc1nnc(Nc2ccccc2)s1 (stereo unspecified),45*,2,i,-1,4
COC(=O)c1ccccc1-c1c2ccc(=N)cc-2oc2cc(N)ccc12,-73,-246,+,.,-96
CC(C)(C)n1ncc2c(=O)n(CC(=O)NCc3ccc(F)cc3)cnc21,1,6,+,-3,1
CCc1cc(=O)oc2cc3occ(-c4ccc(OC)c(F)c4)c3cc12,37*,36,.,-1,30
COc1ccc(NC(=O)CN(C)C(=O)c2cccc(S(=O)(=O)Nc3ccccc3Cl)c2)cc1,-1,-4,i,1,4
O=C(N1CCN(c2ccccc2)CC1)C1(S(=O)(=O)c2ccc(Cl)cc2)CC1,2,-13,+,0,2
O=C(NCc1cccc(Cl)c1)C1Cc2c(-c3ccccc3)ccnc2O1 (stereo unspecified),-3,-2,i,.,-1
c1ccc(N2CCN(Cc3nc4ccccc4[nH]3)CC2)nc1,2,9,+,4,3
CCC(C)/C(C)=N/NC(=O)c1ccc(COc2ccc(Cl)c(C)c2)cc1 (stereo unspecified),-4,1,+,1,2
CCOc1ccccc1N1CCN(C(=O)c2cc(-c3cccnc3)nc3c(Cl)cccc23)CC1,0,6,+,-1,0
O=C(c1ccc([N+](=O)[O-])s1)N1CCN(c2ccc(C(F)(F)F)cn2)CC1,-2,6,i,5,-2
Cc1ccc(S(=O)(=O)N2CC3C(=O)C[C@@H](c4ccccc4)N(S(=O)(=O)c4cccc(Cl)c4)C3CC2c2ccccc2)cc1 (stereo partly specified),0,.,i,.,4
Cc1ccc(S(=O)(=O)c2cc3c(=O)n4cccc(C)c4nc3n(Cc3ccncc3)c2=N)cc1,8,-9,i,1,2
COC(=O)C(C)Oc1cc(C)ccc1COc1ccc(-n2nc(C)n(C(F)F)c2=O)cc1 (stereo unspecified),2,2,i,1,-1
O=c1c2ccccc2nc2n1-c1ccccc1CCC2,-8,13,i,1,0
CN(C)CCNc1nc2sc3c(c2c(=O)n1Cc1ccccc1)CCCCC3,5,-19,i,.,2
Cc1ccccc1C1C(C#N)=C2N=C(N)c3c(sc4c3CCCCC4)N2C2=C1C(=O)CC(C)(C)C2 (stereo unspecified),-23,-12,+,-4,-26
Cc1ccc(-c2nnnn2-c2ccc(C)cc2)cc1,-1,-2,i,-4,1
COC(=O)[C@@]1(C(C)C)N=C(c2cc(OC)c(OC)c(OC)c2)[C@]2(O1)C(=O)Nc1ccccc12,3,.,i,.,-1
CCCCN1C(=O)C(O)(CC(=O)c2c(C)coc2C)c2ccccc21 (stereo unspecified),2,-8,i,-1,0
Cc1ccc(CNC(=O)c2ccc(OCC3CCCO3)cc2)cc1 (stereo unspecified),-13,5,i,-6,0
SMILES,CSN deneddyl inh,Rpn11 block,Myeloid diff 2,TPT1 inh,HNF4A DNA FP
NC(=O)c1c(NC(=O)c2ccc(S(=O)(=O)N3CCOCC3)cc2)sc2c1CCCCC2,1,3,i,-2,-3
Cc1ccc(-c2nc(SCC(=O)NCC3CCCO3)c(-c3ccccc3)[nH]2)cc1 (stereo unspecified),1,-6,+,-1,3
COc1ccc(Nc2nc3cc(C)ccc3cc2C#N)c(OC)c1,1,-9,?,-3,-15
COCc1c(CCl)cnc(C)c1O,3,-1,i,-1,1
Cc1nc(C(F)(F)F)ccc1C(=O)N1CCC1(C)C(=O)NS(C)(=O)=O (stereo unspecified),1,-2,i,.,-2
Cc1cccc(NC(=S)N(CCN(C)C)C(C)c2ccccn2)c1 (stereo unspecified),0,2,+,1,-4
Cc1cccc(N2CC(C(=O)Nc3ccc4c(c3)OCCO4)CC2=O)c1C (stereo unspecified),-1,2,i,2,1
O=C(Nc1ccc(F)c(Cl)c1)c1cc(C2CCCCN2C(=O)c2ccc3c(c2)CCO3)on1 (stereo unspecified),1,-1,i,.,2
COc1cc(/C=C2/C(=O)NN(c3ccc(C)c(Cl)c3)C2=O)cc([N+](=O)[O-])c1O,15,6,+,.,-12
CCCCCN1CC(=O)N2C(C)c3[nH]c4ccccc4c3C[C@H]2C1=O (stereo partly specified),-1,-4,+,0,3
CN(C)c1ccc(N/C=C/C(=O)c2ccccc2)cc1,11,.,i,16,38*
O=[N+]([O-])c1ccccc1-c1ccc(C(=S)N2CCCC2)o1,5,-2,+,0,1
Cc1ccc2nc(N(CCCN(C)C)C(=O)c3ccc(S(=O)(=O)N4CCc5ccccc5C4)cc3)sc2c1,5,-16,i,0,-1
CCOC(=O)[C@H]1[C@H]2COc3ccc(Br)cc3[C@H]2N2C(=O)CN(CCc3c[nH]c4ccccc34)C(=O)[C@@]12C,0,2,i,.,1
C/C(CC(=O)Nc1ccc2c(c1)OCCO2)=N\NC(=O)COc1cccc(C)c1,-1,0,+,2,-2
O=C(O)c1ccc(C=C(c2nc3ccccc3s2)c2nc3ccccc3s2)cc1,27,13,i,5,3
COc1ccccc1[C@H]1C(c2cccc(C)c2)=NN(c2ccccc2)[C@@H]1CO,6,20,+,.,13
Cc1oc(-c2ccccc2F)nc1CS(=O)(=O)CC(=O)NC1CCCC1,-3,-2,i,-4,3
N#C/C(=C/c1ccccc1)C(=O)NCc1ccccc1,0,-4,i,-1,1
N#Cc1cccc(NC(=O)c2cc(C3CCCCN3C(=O)c3cccs3)on2)c1 (stereo unspecified),5,-3,i,.,0
CCOc1ccc(CNS(=O)(=O)c2cc(-c3cc(C)no3)ccc2OC)cc1OC,-2,6,i,2,1
C=CC(=O)Nc1cccc(Nc2nc(N[C@H]3CC[C@H](N(C)C)CC3)nc3c2ncn3C(C)C)c1,112*,68*,i,.,40
CCc1ccc2c(c1)c1nc(C)sc1n2CC,54*,5,i,3,-3
COc1ccccc1N1CCN(C2CCCN(C(=O)CCc3c(C)noc3C)C2)CC1 (stereo unspecified),-3,-1,?,1,1
